Holding throughout (type): biochemical
One assay concerns the target T1, h-NTPDase1 (Homo sapiens, UniProt P49961).
T1 sequence (P49961 1-510): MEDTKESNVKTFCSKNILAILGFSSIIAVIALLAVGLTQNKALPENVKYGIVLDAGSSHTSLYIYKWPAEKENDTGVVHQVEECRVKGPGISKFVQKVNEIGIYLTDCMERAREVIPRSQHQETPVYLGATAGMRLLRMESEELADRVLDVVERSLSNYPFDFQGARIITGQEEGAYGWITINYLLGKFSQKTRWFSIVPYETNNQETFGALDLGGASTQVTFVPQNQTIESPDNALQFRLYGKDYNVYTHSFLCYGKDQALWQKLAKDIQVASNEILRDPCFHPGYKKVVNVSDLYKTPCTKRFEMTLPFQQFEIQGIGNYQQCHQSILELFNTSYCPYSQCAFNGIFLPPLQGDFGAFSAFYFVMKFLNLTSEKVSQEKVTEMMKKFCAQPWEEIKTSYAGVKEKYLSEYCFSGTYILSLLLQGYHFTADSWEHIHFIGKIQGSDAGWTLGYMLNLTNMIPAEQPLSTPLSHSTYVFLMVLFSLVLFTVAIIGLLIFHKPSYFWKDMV
The experiment in a line: h-NTPDase1 enzyme inhibition, malachite green assay. The conditions noted are these: for inhibition at 100 µM: read-out: h-NTPDase1 % inhibition ± S.D. In short, it runs like this: (§1)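 Malachite green assay in 50 mM Tris-HCl, 5 mM CaCl2, pH 7.4. Test compound at 100 μM, in triplicate, incubated 10 min with enzyme: h-NTPDase1 12 ng, h-NTPDase2 37 ng, h-NTPDase3 43 ng, h-NTPDase8 63 ng. Plate read at 630 nm, then substrate (100 μM) added and incubated 15 min at 37 °C. Malachite green reagent added and reading taken up to 6 min.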

For the next assay, the target named is T2, h-NTPDase2 (Homo sapiens, UniProt Q9Y5L3).
T2 sequence (Q9Y5L3 1-495): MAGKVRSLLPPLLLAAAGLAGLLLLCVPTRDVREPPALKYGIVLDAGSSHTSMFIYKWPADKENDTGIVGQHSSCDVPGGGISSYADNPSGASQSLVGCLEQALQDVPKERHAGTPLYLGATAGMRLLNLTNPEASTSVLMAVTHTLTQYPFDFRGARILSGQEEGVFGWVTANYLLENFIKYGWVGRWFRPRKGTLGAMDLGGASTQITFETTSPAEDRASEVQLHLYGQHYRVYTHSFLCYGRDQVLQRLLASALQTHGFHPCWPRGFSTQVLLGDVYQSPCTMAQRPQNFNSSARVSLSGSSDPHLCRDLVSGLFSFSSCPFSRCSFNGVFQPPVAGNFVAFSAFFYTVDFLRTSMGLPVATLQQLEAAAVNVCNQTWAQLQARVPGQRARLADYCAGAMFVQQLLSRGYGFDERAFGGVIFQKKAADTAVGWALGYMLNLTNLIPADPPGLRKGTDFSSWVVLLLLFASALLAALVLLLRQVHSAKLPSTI
The assay is described as follows: h-NTPDase2 enzyme inhibition, malachite green assay. Particulars: for inhibition at 100 µM: read-out: h-NTPDase2 % inhibition ± S.D; for h-NTPDase2 IC50 ± SEM: triplicate, determined for compounds with over 50% inhibition at 100 μM. In short, it runs like this:
as §1

For the next assay, the target named is T3, h-NTPDase3 (Homo sapiens, UniProt O75355).
T3 sequence (O75355 1-529): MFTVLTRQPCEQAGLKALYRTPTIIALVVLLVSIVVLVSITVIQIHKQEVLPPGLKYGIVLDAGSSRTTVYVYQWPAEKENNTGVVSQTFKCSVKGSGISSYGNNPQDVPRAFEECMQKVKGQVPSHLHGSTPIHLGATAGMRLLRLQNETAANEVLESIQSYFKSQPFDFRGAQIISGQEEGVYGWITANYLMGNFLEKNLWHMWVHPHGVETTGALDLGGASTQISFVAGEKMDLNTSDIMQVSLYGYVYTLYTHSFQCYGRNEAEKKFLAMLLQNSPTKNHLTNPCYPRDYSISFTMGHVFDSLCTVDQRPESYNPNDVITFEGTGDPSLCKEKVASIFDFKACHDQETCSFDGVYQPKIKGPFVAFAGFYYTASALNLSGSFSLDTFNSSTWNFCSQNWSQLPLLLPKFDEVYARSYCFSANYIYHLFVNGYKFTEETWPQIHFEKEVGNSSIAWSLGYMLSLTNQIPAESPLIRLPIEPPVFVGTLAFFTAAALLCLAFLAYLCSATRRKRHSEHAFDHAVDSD
The assay is described as follows: h-NTPDase3 enzyme inhibition, malachite green assay. In short, it runs like this:
as §1

The next assay addresses T4, h-NTPDase8 (Homo sapiens, UniProt Q5MY95).
T4 sequence (Q5MY95 1-495): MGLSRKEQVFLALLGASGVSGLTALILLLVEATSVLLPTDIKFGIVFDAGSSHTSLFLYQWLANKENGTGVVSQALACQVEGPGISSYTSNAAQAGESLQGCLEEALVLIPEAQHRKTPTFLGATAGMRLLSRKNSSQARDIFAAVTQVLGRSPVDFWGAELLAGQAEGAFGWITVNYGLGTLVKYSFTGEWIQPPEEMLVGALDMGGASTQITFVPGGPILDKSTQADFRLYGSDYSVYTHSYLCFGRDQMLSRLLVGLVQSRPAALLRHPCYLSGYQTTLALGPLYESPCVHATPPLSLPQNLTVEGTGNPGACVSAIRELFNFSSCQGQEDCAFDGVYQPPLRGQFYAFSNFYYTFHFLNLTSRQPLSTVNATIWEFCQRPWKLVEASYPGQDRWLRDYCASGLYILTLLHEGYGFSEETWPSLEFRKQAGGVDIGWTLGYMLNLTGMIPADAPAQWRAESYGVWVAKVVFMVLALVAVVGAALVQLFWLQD
The assay is described as follows: h-NTPDase8 enzyme inhibition, malachite green assay. The conditions noted are these: for inhibition at 100 µM: read-out: h-NTPDase8 % inhibition ± S.D. In short, it runs like this: as §1

Bounds are passed on as bounds.

Turning to `O=C(O)c1cc(S(=O)(=O)NC2CC2)ccc1Cl` [2d, 2-chloro-5-(N-cyclopropylsulfamoyl)benzoic acid], the inhibition (as a rule, the relative decrease from the control value, in per cent) at 100 µM at h-NTPDase1 stood at 3 ± 1.2%; at h-NTPDase2 it was 19 ± 0.9%; on h-NTPDase3 (read-out: h-NTPDase3 % inhibition ± S.D) it was 41 ± 1.4%. At h-NTPDase8, the 50% inhibitory concentration (IC50) (commonly the point on the concentration scale where inhibition reaches its midpoint) was 280 ± 70 nM.
On to `COc1ccc(NC(=O)c2cccc(S(=O)(=O)N3CCOCC3)c2)cc1` [3f, N-(4-methoxyphenyl)-3-(morpholinosulfonyl)benzamide], for which the results for the IC50 against h-NTPDase1, against h-NTPDase2 and against h-NTPDase3 were more than 100000 nM, 270 ± 80 nM and 6710 ± 40 nM, respectively. At h-NTPDase2, the “h-NTPDase2 IC50 ± SEM” value is “sub-micromolar”. In addition, the inhibition at 100 µM at h-NTPDase8 was 29 ± 4.5%.
In the case of `O=C(c1cc(S(=O)(=O)Nc2ccc(Br)cc2)ccc1Cl)N1CCOCC1` [3i, N-(4-bromophenyl)-4-chloro-3-(morpholine-4-carbonyl)benzenesulfonamide], the IC50 stood at 2880 ± 130 nM against h-NTPDase1 and 720 ± 110 nM on h-NTPDase3. For the same compound, the inhibition at 100 µM at h-NTPDase2 was found to be 43 ± 1.4%; at h-NTPDase8, 32 ± 3.5%.
Turning to `COc1ccc(NC(=O)c2cc(S(=O)(=O)NCc3ccccc3)ccc2Cl)cc1` [3j, 5-(N-benzylsulfamoyl)-2-chloro-N-(4-methoxyphenyl)benzamide], the inhibition at 100 µM is 37 ± 1.3% on h-NTPDase1 and 36 ± 1.7% on h-NTPDase8. Moreover, the IC50 turned out to be 290 ± 70 nM on h-NTPDase2 and 3160 ± 120 nM against h-NTPDase3. The “h-NTPDase2 IC50 ± SEM” value at h-NTPDase2 is “sub-micromolar”.
As to `O=C(NC1CC1)c1cc(S(=O)(=O)NC2CC2)ccc1Cl` [4d, 2-chloro-N-cyclopropyl-5-(N-cyclopropylsulfamoyl)benzamide], at h-NTPDase1, the inhibition at 100 µM was 36 ± 2.4%. Also, the IC50 is 130 ± 10 nM at h-NTPDase2, 200 ± 70 nM at h-NTPDase3 and 2460 ± 90 nM on h-NTPDase8. The “h-NTPDase2 IC50 ± SEM” value at h-NTPDase2 is reported as “sub-micromolar”.
For `Cc1ccc(C(=O)Nc2ccc(S(=O)(=O)O)c3cc(S(=O)(=O)O)cc(S(=O)(=O)O)c23)cc1NC(=O)c1cccc(NC(=O)Nc2cccc(C(=O)Nc3cc(C(=O)Nc4ccc(S(=O)(=O)O)c5cc(S(=O)(=O)O)cc(S(=O)(=O)O)c45)ccc3C)c2)c1` [Suramin, reference compound], the IC50 on h-NTPDase8 turned out to be 101000 ± 2340 nM.

Source of the values: paper PMC10335114 (RSC Advances, 2023).
